Experimental data published in ChEMBL document CHEMBL4673184, “Synthesis and biological evaluation of S-lipidated lipopeptides of a connexin 43 channel inhibitory peptide” (RSC Med Chem, 2020).
Active and inactive are the calls of the source. No cut-off for these calls is given here. Where a SMILES comes first, the peptide text is derived from it. The star is where a group is joined. Ethyl(2-stearoyloxy) = CCCCCCCCCCCCCCCCCC(=O)OCC*; Ethyl(2-OPiv) = CC(C)(C)C(=O)OCC*

Experiments:
[1] = target: Gap junction alpha-1 protein (Homo sapiens) (UniProt P17302); assay: Inhibition of Cx43 in hypoxic-acidic ion-shifted ringers solution-induced human cerebral microvascular endothelial cell model of ischaemic injury assessed as ATP release at 10 uM measured after 2 hrs by luciferin-luciferase based luminescence assay relative to control; design: scale not given: the % may be the effect or the level left
Chain of Gap junction alpha-1 protein (Homo sapiens) (P17302 whole entry): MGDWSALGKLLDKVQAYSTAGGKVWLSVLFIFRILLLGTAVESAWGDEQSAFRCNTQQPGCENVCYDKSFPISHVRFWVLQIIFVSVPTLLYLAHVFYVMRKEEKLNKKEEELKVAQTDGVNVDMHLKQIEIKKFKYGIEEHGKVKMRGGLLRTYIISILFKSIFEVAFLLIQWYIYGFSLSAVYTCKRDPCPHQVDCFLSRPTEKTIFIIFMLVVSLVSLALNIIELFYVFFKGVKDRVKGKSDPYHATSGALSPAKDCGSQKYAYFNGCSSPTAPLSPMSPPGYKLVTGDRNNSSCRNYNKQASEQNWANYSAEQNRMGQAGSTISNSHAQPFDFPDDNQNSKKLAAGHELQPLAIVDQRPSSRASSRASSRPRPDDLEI
Outline: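 hCMVEC (passages 8-17) seeded at 2 x 10^6/well on collagen-I (1 µg/cm²) and grown 48 h to a confluent monolayer. Washed in NR, then exposed 2 h in HAIR (pH 6.6, N₂-bubbled, low Ca²⁺, K-gluconate/NMDG) containing peptide at 10 µM. Supernatant diluted 1:10 in firefly luciferase mix and read at 560 nm against an ATP standard (0-50 nM). Expressed as % of HAIR-only, mean of n=3.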

[2] = Stability in rat plasma assessed as half life at 150 ug/l measured up to 60 mins by HPLC analysis; assay type: ADME, cell-free
Outline: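 Peptide from a 20 mg/L water stock incubated in 25% rat serum (v/v) in PBS pH 7.4 at a final 150 μg/L, 37 °C. Samples taken at 0-60 min and quenched with MeCN plus 15% TCA, held overnight at 4 °C, then centrifuged. Remaining peptide measured by C18 RP-HPLC peak area at 210 nm relative to t=0. Run in triplicate.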

| half-life at 150 ug/l [2] | SMILES | Activity [1] |
| --- | --- | --- |
| 5 min | CC(C)C[C@H](NC(=O)[C@H](Cc1ccccc1)NC(=O)[C@H](CS)NC(=O)[C@H](CC(=O)O)NC(=O)[C@@H](N)C(C)C)C(=O)N[C@@H](CO)C(=O)N[C@@H](CCCNC(=N)N)C(=O)N1CCC[C@H]1C(=O)N[C@H](C(=O)N[C@@H](CCC(=O)O)C(=O)N[C@@H](CCCCN)C(=O)N[C@H](C(=O)O)[C@@H](C)O)[C@@H](C)O (H-VDCFLSRPTEKT-OH) | 53.8% |
| – | CCCCCCCCCCCCCCCCCC(=O)OCCSC[C@H](N)C(=O)N[C@@H](CC(=O)O)C(=O)N[C@@H](CS)C(=O)N[C@@H](Cc1ccccc1)C(=O)N[C@@H](CC(C)C)C(=O)N[C@@H](CO)C(=O)N[C@@H](CCCNC(=N)N)C(=O)N1CCC[C@H]1C(=O)N[C@H](C(=O)N[C@@H](CCC(=O)O)C(=O)N[C@@H](CCCCN)C(=O)N[C@H](C(=O)O)[C@@H](C)O)[C@@H](C)O (H-C(Ethyl(2-stearoyloxy))DCFLSRPTEKT-OH) | inactive |
| – | CC(C)C[C@H](NC(=O)[C@H](Cc1ccccc1)NC(=O)[C@H](CS)NC(=O)[C@H](CC(=O)O)NC(=O)[C@@H](N)C(C)C)C(=O)N[C@@H](CO)C(=O)N[C@@H](CCCNC(=N)N)C(=O)N1CCC[C@H]1C(=O)N[C@@H](CSCCOC(=O)C(C)(C)C)C(=O)N[C@@H](CCC(=O)O)C(=O)N[C@@H](CCCCN)C(=O)N[C@H](C(=O)O)[C@@H](C)O (H-VDCFLSRPC(Ethyl(2-OPiv))EKT-OH) | inactive |
